Bioassay records deposited in PubChem by several laboratories.
Mdm2 ligase inh = MDM2-luciferase reporter signal enhancers, primary screen, MDM2 E3 ligase inhibitor project, cell-based, luminescence, 1536-well; E3 ubiquitin-protein ligase Mdm2 (Homo sapiens), Q00987; cell-based MDM2 ubiquitination luciferase reporter, 2 h; 0 = plate control, 100 = twice control, blank-subtracted; signal enhancement, % at 5 µM; 0.11% of 210,000 active;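 active means signal enhancement of 30% or more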;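 further: luminescence tracks abundance of the self-degrading MDM2-luciferase fusion protein; higher signal means inhibition of MDM2 E3 ligase activity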
Target sequence (Q00987 whole entry, looked up, the tested form may be a part): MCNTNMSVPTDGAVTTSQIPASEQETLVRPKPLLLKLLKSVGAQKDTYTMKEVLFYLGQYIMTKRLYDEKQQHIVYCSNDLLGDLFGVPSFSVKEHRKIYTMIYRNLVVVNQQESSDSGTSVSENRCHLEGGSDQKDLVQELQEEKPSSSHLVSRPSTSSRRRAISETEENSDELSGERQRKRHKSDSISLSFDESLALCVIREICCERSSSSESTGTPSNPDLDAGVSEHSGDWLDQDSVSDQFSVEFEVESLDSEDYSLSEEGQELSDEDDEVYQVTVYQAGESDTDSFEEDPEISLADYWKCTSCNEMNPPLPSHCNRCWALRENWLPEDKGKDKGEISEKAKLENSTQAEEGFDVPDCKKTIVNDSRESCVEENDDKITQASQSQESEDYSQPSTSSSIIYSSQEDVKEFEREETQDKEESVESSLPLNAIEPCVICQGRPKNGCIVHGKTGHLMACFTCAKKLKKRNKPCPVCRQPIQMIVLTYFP
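Material: Stable MDM2–luciferase fusion reporter cells | Amount: 2000 cells seeded into each well | Dosing: One concentration, 5 µM, with 0.2% DMSO | Incubation: 4 h cell settling then 2 h compound exposure, 37 °C | Measured by: Luciferase luminescence | Read-out basis: % enhancement relative to plate controls after blank subtraction | Benchmarks: Control and blank well means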
Measles CPE = compounds protecting cells from measles virus cytopathic effect, primary screen, measles RdRp inhibitor project, single point, MLSMR library, absorbance | protection (pct of control), % at 4 µM | AID 841, 2007 | Measles virus-infected cells, CPE protection | 1.5% of 140,000 active; in the data active means protection mostly above about 24%, no sharp cut-off; inactive means mostly below about 26%
BB579 growth dn = growth inhibitors of yeast BB579 in restrictive medium, primary screen, yeast lifespan-shortening project, S. cerevisiae; OD615, 48 h; inhibition, % at 10 µM; 0.51% of 140,000 active;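 active means inhibition above a set limit, 3 SD over the mean compound inhibition, cut at about 44% in these data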
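Detection: OD615 turbidity measurement; Material: Saccharomyces cerevisiae DeaD strain BB579, replicative lifespan model yeast; Timing: 48 h exposure, 30 °C; Doses: single 10 µM dose; Medium: CSMM-D restrictive synthetic medium containing dextrose (glucose); Controls: amphotericin B at 10 µg/mL as positive control.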
Yeast life ext = compounds extending yeast replicative lifespan, primary screen, S. cerevisiae, OD615. S. cerevisiae growth with nicotinamide; deaD strain in restrictive glucose medium. inhibition of the nicotinamide effect, % at 10 µM. 0.68% of 130,000 active. AID 775, 2007;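 active means inhibition above a set limit, placed 3 SD over the median of all compounds, cut at about 26% in these data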
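System: DeaD-strain S. cerevisiae / Buffer or medium: CSMM-D, restrictive glucose (dextrose) synthetic minimal medium / Probe or stimulus: nicotinamide, 1.5 mM, co-present with compound / Compound: one concentration, 10 µM, DMSO 0.25% / Incubation: 48 h compound exposure at 30 °C, humidified / Technique: optical density (absorbance) at 615 nm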
RAM network inh = inhibitors of the yeast RAM network, primary screen, dse1pr::URA3 reporter, 5-FOA selection | S. cerevisiae dse1pr::URA3 reporter, 5-FOA growth OD615, 2 d; analog-sensitive cbk1-as2 kinase mutant strain | inhibition, % at 50 µM | 1.8% of 190,000 active;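 active means inhibition above a set limit, 3 SD over mean compound inhibition, cut at about 8.4% in these data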;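 further: inhibition rescues growth on 5-FOA so higher OD means more RAM inhibition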
INS promoter inh = inhibitors of insulin promoter-driven GFP, primary screen, imaging, TRM-6 cells, eGFP reporter, cell count; 0.9% of 130,000 active; reporter expression induced with tamoxifen; AID 1273, 2008; inhibition, % at 2 µM;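 active means inhibition above the mean plus 3 SD, with well images judged a real hit on visual review, cut at about 60% in these data, passing the limit was not always enough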
Hits are given with their value; . = inactive; / = no result given. Compounds with a hit are over-represented: about 4% of the library has one in this group of screens.

SMILES	Mdm2 ligase inh	Measles CPE	BB579 growth dn	Yeast life ext	RAM network inh	INS promoter inh
COc1cc(C(=O)OCCN2CCCCC2)ccc1O	.	.	.	.	.	.
O=C(NCc1ccco1)c1ccc(CNc2c(N3CCCCC3)c(=O)c2=O)cc1	/	.	.	.	.	.
CN(C)CCC(=O)c1ccc2c(c1)OCO2	.	.	.	.	.	82
O=C1NC[C@H](c2ccccc2)N(CCc2cccc(F)c2)C1=O	.	/	/	/	/	/
Cc1ccc(Sc2oc(/C=N/n3cnnc3)cc2Br)cc1	.	.	.	.	.	.
Cc1cc(S(=O)(=O)N(Cc2ccc(C(C)(C)C)cc2)Cc2cccs2)ccc1-n1cnnn1	.	.	.	.	9.3	.
COc1ccc(/C=C2\N=C(SC)SC2=O)cc1OC	.	39.7	.	.	.	.
Cc1cc(C(=O)COc2ccccc2Cl)c(C)n1-c1ccc2c(c1)OCO2	.	33.3	.	.	.	.
Cc1snc(S(=O)(=O)/C(C#N)=N/Nc2cccc(C(F)(F)F)c2)c1C#N	.	.	.	.	.	75
C#CCn1c(=NC(=O)c2cc(-c3cccs3)nc3ccccc23)sc2cc(S(N)(=O)=O)ccc21	.	.	.	.	9.7	.
Cc1cc(N2CCN(C/C=C/c3ccccc3)CC2)n2ncnc2n1	.	32	.	.	.	.
COC(=O)C/C=C/[C@@H](C)[C@@H](/C=N/O[C@@H](C)c1cn([C@H](CO)Cc2ccccc2)nn1)NS(=O)(=O)c1ccc(C)cc1	/	.	.	.	.	.
FC(F)(F)c1ccc2c(c1)nc1n2CCCC1	.	.	.	.	.	73.1
Cc1cc(C)c(C#N)c(SCC2COc3ccccc3O2)n1 (stereo not drawn)	/	.	.	.	8.5	.
CCOC(=O)c1cnc2c(C)cccc2c1NCc1ccco1	.	.	.	.	.	68
O=C(C1=C(Nc2ccccc2)c2ccccc2S(=O)(=O)N1)c1ccccc1	.	26	.	.	.	.
CCOC(=O)C1C(C)=C(Nc2ccc(OC)cc2)C(=O)N1c1ccc(OC)cc1 (stereo not drawn)	.	.	.	.	.	.
C=CCn1c(=O)[nH]c2cc(C(=O)N3CC=C(c4ccccc4)CC3)ccc2c1=O	.	/	/	/	.	/
O=C1c2ccccc2NC(c2ccc(-c3cccc([N+](=O)[O-])c3)o2)N1O (stereo not drawn)	.	.	.	.	.	.
CC(C)(C)NC(=O)c1cccc(NC(=O)c2ccc(NC(=O)c3ccco3)cc2)c1	.	.	.	.	.	100.0
Nc1[nH]c(=O)ncc1F	/	.	74	.	.	.
CC(C)=CCN1CCN(Cc2ccc(Sc3nncn3C)o2)CC1CCO (stereo not drawn)	.	/	/	/	.	/
Cc1onc(-c2ccccc2Cl)c1C(=O)OCC(=O)N1CCCc2ccccc21	.	.	.	.	.	.
Cc1ccc[n+](CC(=O)Nc2cc(C(F)(F)F)ccc2N2CCOCC2)c1	.	/	/	/	.	.
C=CCn1c(=O)c2c3c(sc2n2c(Nc4ccc(C(=O)OCC)cc4)nnc12)CCCC3	.	.	.	.	8.5	.
SMILES	Mdm2 ligase inh	Measles CPE	BB579 growth dn	Yeast life ext	RAM network inh	INS promoter inh
Cn1cccc1/C=C1\SC(=S)N(NC(=O)c2ccccc2)C1=O	.	27	.	.	.	.
CCN(CC)c1ccc(/C=C(\C#N)C(=O)c2ccc(Br)cc2)cc1	.	.	.	.	9.2	/
Cc1cccc2c1N(CCCOc1ccc(C(C)(C)C)cc1)C(=O)C2=O	.	.	.	.	11	/
NC(=O)COC(=O)c1cc(=O)[nH]c2ccccc12	.	/	/	/	/	/
CCCCn1nnc(NC(=O)c2ccc(-c3cccc(Cl)c3)o2)n1	.	.	.	.	8.4	.
COc1ccc(/C=C2/C(=O)OCc3cc(OC)c(OC)cc32)cc1	.	.	.	.	.	.
O=C(Nc1ccc(F)cc1)c1ccccc1S(=O)(=O)c1ccccc1[N+](=O)[O-]	48.8	.	.	.	.	.
Cc1ccc(N(CN2CCCC2=O)C(=O)c2ccc(OC(C)C)cc2)cc1	.	.	.	.	.	.
CCOC(=O)C1CCN(C(=O)c2cc(C(C)(C)C)nn2Cc2ccccc2)CC1	.	/	/	/	/	/
CCOc1ccccc1-c1nnc(SCC(=O)Nc2ccccc2)o1	.	.	.	.	10	.
CC1=NN(C(=O)c2ccc(Cn3cc([N+](=O)[O-])cn3)cc2)C(O)(C(F)(F)F)C1 (stereo not drawn)	.	.	.	.	.	.
CCCCOc1ccc(NC(=S)Nc2cc(C)nc(SCCCC)n2)cc1	.	.	.	.	9.6	/
Cc1cc(NC(=O)c2ccccc2-c2ccccc2C(=O)O)no1	.	.	.	.	.	64
Cc1ccc(-n2cc(CN3CCC(O)(c4ccccn4)CC3)c(-c3ccc(F)cc3)n2)cc1	.	/	/	/	.	/
CSCCC(NS(=O)(=O)c1ccc(Cl)cc1)C(=O)OCC(=O)c1ccc(F)cc1 (stereo not drawn)	.	.	.	36.1	.	.
CCC(C)(C)n1nnnc1C(c1cc2cc(C)cc(C)c2[nH]c1=O)N1CCCC1 (stereo not drawn)	.	.	.	.	.	.
Cn1nccc1CNC(=O)c1c(Cl)cnn1C	.	.	.	.	.	73
O=[N+]([O-])c1ccc(Nc2nc(N/N=C\c3ccc4c(c3)OCO4)nc(N3CCCCC3)n2)cc1	.	.	.	.	11	.
NC1=NS(=O)(=O)NC1c1ccc(F)cc1 (stereo not drawn)	.	/	/	/	.	.
Cc1cc(C(=O)CN2C(=O)NC3(CCCC3)C2=O)c(C)n1-c1ccc2c(c1)OCO2	.	.	.	.	.	/
CCc1ccc(C(=O)N/N=C/c2cccc3ccccc23)nc1	.	.	.	.	.	.
C=C(C)C1CC=C(C)/C(=N/NC(=O)COc2ccc(C)cc2)C1 (stereo not drawn)	.	.	.	/	.	.
CCC(CO)NS(=O)(=O)c1cc(-c2nn(C)c(=O)c3ccccc23)ccc1C (stereo not drawn)	.	/	/	/	.	/
O=C(NNC(=O)c1sccc1-n1cccc1)Nc1ccc(F)cc1	.	/	/	/	.	.
O=C1CC(c2ccccc2)CC(O)=C1C=NCCN1CCNCC1 (stereo not drawn)	.	.	.	34.6	.	/
O=[N+]([O-])c1cc(S(=O)(=O)C(F)(F)F)ccc1Sc1nc2ccccc2s1	.	.	.	.	8.5	.
CC(=O)c1ccc(NC(=O)/C(=C\c2cccs2)NC(=O)c2ccco2)cc1	.	/	/	/	.	/
CC(C)(C)N(Cc1ccccc1)C(=O)c1ccc(Cl)cc1[N+](=O)[O-]	.	/	/	/	.	/
O=C(Oc1ccccc1[N+](=O)[O-])c1cccnc1	.	29	.	.	.	/
